# Only some compounds are listed: those with a hit (about 2.3% of all), similar ones and a draw of the others.
# Glyco luc inh: blocks N-linked glycosylation in D54 reporter cells. 0.23% of 360,000 active. D54 ERlucT glycosylation luciferase reporter, 24 h; percent of 100 nM tunicamycin response. AID 588692. reporter increase, % at 12.5 µM;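 active = mean luciferase reporter signal, scaled so untreated is 0 and the glycosylation-blocking control 100, at or above a set limit in every replicate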;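 also: luciferase carries N-glycosylation sites so blocking glycosylation raises the light; 0% = median of neutral control wells and 100% = median of 100 nM tunicamycin wells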
# PAX8 reporter: inhibitors of PAX8 transcriptional activity in RMG-I cells; RMG-I TPO-luciferase reporter, SteadyGlo, 24 h; inhibition, % at 12.6 µM; 1.2% of 360,000 active; AID 652154;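 active = mean replicate inhibition at least 60% with every replicate also reaching 60%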;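 also: luciferase light reporting Pax8 driven TPO promoter activity; plate controls were median of neutral control wells for no effect and mitoxantrone controls for full effect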
# Arr AP2 block: inhibitors of human beta-arrestin and AP2 interaction; FITC-arrestin peptide / GST-AP2 beads, flow cytometry; AP2 beta2 appendage carries R879A mutation; AID 504490; inhibition, % at 10 µM; 0.31% of 340,000 active;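 active = inhibition above a set limit, near 3 SD of compounds lacking own fluorescence, cut at about 54% in these data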;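 also: plate controls were DMSO wells for no effect and 5 µM unlabelled arrestin peptide for full effect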
#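 System: GST-AP2 R879A glutathione beads. Medium: PBS with 0.05% Tween 20 and 0.1% BSA. Also added: FITC-arrestin peptide, 50 nM. Incubation: 12 min plus 1 h, RT. Measured by: high-throughput flow cytometry of beads, ex 488, em 535 nm. Evaluation: percent drop in bead-associated FITC signal.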
# Rtt109 Vps75: C. albicans Rtt109 histone acetyltransferase inhibition; Q5AAJ8; purified Rtt109/Vps75, ThioGlo CoA-SH fluorescence, 4 h; inhibition, % at 34.9 µM; 0.16% of 330,000 active; AID 540336;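 active = inhibition of at least 50% in every replicate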
# Target sequence (Q5AAJ8 whole entry, looked up): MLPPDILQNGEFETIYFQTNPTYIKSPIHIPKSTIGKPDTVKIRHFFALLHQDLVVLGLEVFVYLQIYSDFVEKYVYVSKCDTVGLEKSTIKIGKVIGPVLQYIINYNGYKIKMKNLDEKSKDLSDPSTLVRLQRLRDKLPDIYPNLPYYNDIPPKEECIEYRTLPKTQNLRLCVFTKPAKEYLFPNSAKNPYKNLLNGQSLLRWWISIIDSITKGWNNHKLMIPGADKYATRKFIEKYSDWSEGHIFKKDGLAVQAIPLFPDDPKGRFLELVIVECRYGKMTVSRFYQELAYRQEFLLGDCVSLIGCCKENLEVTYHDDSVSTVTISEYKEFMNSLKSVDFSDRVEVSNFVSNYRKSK
# HIV Env fusion: HIV envelope-mediated fusion inhibition. HeLa-JRFL Env/CEM21 cell fusion, luciferase. inhibition, % at 12.3 µM. 1.1% of 360,000 active;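 active = mean replicate inhibition score of at least 50 and every replicate individually at or above 50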;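 also: 0% = plate neutral controls and 100% = maraviroc near 300 nM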
# PfHsp90 yeast 2: growth inhibition of yeast expressing Plasmodium Hsp90; inhibition, % at 9.4 µM; S. cerevisiae expressing PfHsp90, BacTiter-Glo ATP, 48 h; yeast lacking PDR1 and PDR3 efflux regulators; 0.32% of 310,000 active;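 active = every replicate shows inhibition above about 80%, whatever the replicate mean, limit read from the data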;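 also: 0% = DMSO neutral controls and 100% = 20 µM radicicol positive controls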
# Starred values were filed as active, the others as inactive; i = inactive; u = inconclusive; x = not tested or not shown; [ ] = another dose, or the depositor's remark.
SMILES,Glyco luc inh,PAX8 reporter,Arr AP2 block,Rtt109 Vps75,HIV Env fusion,PfHsp90 yeast 2
Cc1cc2nc3ccc(=[N+](C)C)cc-3sc2cc1N,-19.9,x,32.5,39.5,x,49.0
O=C1C=C(c2ccccc2)C(=O)N1Nc1ccccc1,10.6,x,25.6,1.6,x,x
CCCNC(=O)Nc1ccc2c(c1)OC[C@@H](C)N(Cc1cccnc1)C[C@@H](C)[C@H](OC)CN(C)C2=O,x,-10.0,x,x,7.9[16.7 µM],x
CC(C)c1cn(CC[C@@H]2CC[C@@H](NC(=O)c3cccc(F)c3)[C@H](CO)O2)nn1,x,-5.4,x,x,2.5[16.7 µM],x
Cc1nc2c(=O)n(C)c(=O)n(C)c2nc1Cl,7.5,110.8*,1.7,2.2,-7.5,17.6
Cc1ccccc1C(=O)N1CCN(c2ccccn2)CC1,-0.4,x,6.5,-20.3,x,-1.7
C[C@@H]1CCCCO[C@@H](CN(C)Cc2ccc(C(F)(F)F)cc2)[C@H](C)CN([C@@H](C)CO)C(=O)c2cc(NS(=O)(=O)c3cccs3)ccc2O1,x,u,x,x,9.0[16.7 µM],x
COc1cccc(C#Cc2ccc([C@H]3[C@@H](CO)N(C(=O)C4CCC4)[C@H]3C#N)cc2)c1,x,71.5*,x,x,27.2[16.7 µM],x
C[C@@H]1CN([C@@H](C)CO)C(=O)c2cc(N(C)C)ccc2O[C@@H](C)CCCCO[C@H]1CN(C)S(=O)(=O)c1ccc(F)cc1,x,87.7*,x,x,44.5[16.7 µM],x
CS(=O)(=O)N1CC(=O)N2[C@H](CO)[C@H](c3ccc(C#CCC4CCCC4)cc3)[C@H]2C1,x,76.0*,x,x,x,x
C[C@@H]1CN([C@H](C)CO)C(=O)c2cc(NS(C)(=O)=O)ccc2O[C@@H](C)CCCCO[C@@H]1CN(C)C,x,-30.5,x,x,-1.0[16.7 µM],x
Cc1ccc(OCC(=O)NC(=S)Nc2ccccn2)c(Br)c1,-21.4,-195.8,-7.7,0.7,-1.9,-6.4
Cc1cc(C(=O)CN2C(=O)c3ccccc3S2(=O)=O)c(C)n1CC1CCCO1 (centres undefined),-18.1,x,-10.0,5.1,115.4*,x
COC(=O)C[C@H]1C[C@@H]2c3cc(NC(=O)Nc4ccc(C(F)(F)F)cc4)ccc3O[C@@H]2[C@@H](CO)O1,x,23.8,x,x,22.5[16.7 µM],x
C[C@@H]1CN([C@@H](C)CO)C(=O)c2cc(NC(=O)c3ccncc3)ccc2O[C@@H](C)CCCCO[C@@H]1CN(C)S(C)(=O)=O,x,-4.6,x,x,-10.3[16.7 µM],x
CC(C)NC(=O)N(C)C[C@@H]1OCCCC[C@H](C)Oc2ccc(N(C)C)cc2C(=O)N([C@@H](C)CO)C[C@@H]1C,x,0.2,x,x,-56.3[16.7 µM],x
CCN1C=CC(=C2C(=O)c3ccccc3C2=O)C=C1,-25.4,x,10.2,79.8*,73.2*,51.8
CCCNC(=O)N[C@H]1CC[C@H](CC(=O)N2CCN(C)CC2)O[C@H]1CO,x,2.5,x,x,10.7[16.7 µM],x
O=C(CSc1nc(-c2ccccc2)c(-c2ccccc2)[nH]1)N1CCN(S(=O)(=O)c2ccccc2)CC1,1.3,25.0,-1.0,-7.3,84.3*,-55.5
N#Cc1sc2nccc(Nc3ccccc3)c2c1N,-14.5,-4.3,-14.9,x,62.0*,x
O=C(NC(=S)NNC(=O)c1cnccn1)c1ccc(Cl)cc1,-10.1,13.6,5.5,3.1,-2.9,71.3
CC(C)CC#Cc1cnc2c(c1)C(=O)N([C@@H](C)CO)C[C@@H](C)[C@@H](CN(C)C(=O)c1cnccn1)O2,x,x,x,x,-20.8[16.7 µM],x
CCOC(=O)N=Nc1c2ccccc2c2nc3no[nH]c3nc12,-17.4,86.5*,23.3,1.6,76.1*,107.7*
CC1=CC(=O)C2=C(C)CC[C@@H]3[C@H](OC(=O)[C@H]3C)[C@@H]12,4.3,-10.0,-1.6,-5.9,67.6*,2.7
O=C1c2cccnc2C(Nc2ccc(S(=O)(=O)N3CCCCC3)cc2)N1Cc1ccccc1 (centres undefined),1.3,x,1.1,1.8,83.7*,25.2
SMILES,Glyco luc inh,PAX8 reporter,Arr AP2 block,Rtt109 Vps75,HIV Env fusion,PfHsp90 yeast 2
O=C(O)CSc1nc(-c2ccccc2)c(-c2ccccc2)[nH]1,0.3,-0.1,9.7,-2.1,-8.3,21.8
COc1ccc(S(=O)(=O)N[C@H]2CC[C@H](CC(=O)O)O[C@H]2CO)cc1,x,-7.7,x,x,-4.4[16.7 µM],x
O=C(CNC(=O)c1ccncc1)N/N=C/c1cccc([N+](=O)[O-])c1,1.4,27.2,8.6,51.5*,-16.7,-7.8
OC1(c2ccc(OC(F)F)cc2)CSC(=Nc2cccnc2)N1C1CC1 (centres undefined),-2.9,6.9,8.2,-3.4,75.3*,18.9
CN(C)CC(=O)Nc1ccc2c(c1)[C@H]1C[C@H](CC(=O)NCc3cccc(F)c3)O[C@@H](CO)[C@H]1O2,x,-9.2,x,x,64.5*[16.7 µM],x
COC(=O)[C@@H]1Cc2c([nH]c3ccccc23)C(C)(C)N1C(=O)CCl,12.4,112.0*,-13.2,-6.8,-10.5,-3.8
Cc1ccc(C2CC(=O)c3cnc(N4CCc5ccccc5C4)nc3C2)cc1 (centres undefined),-1.5,x,7.4,4.7,67.5*,12.2
O=c1cc(O)c2sc(Nc3ccc(Cl)c(F)c3)nc2[nH]1,-2.3,70.1*,11.4,17.0,31.3,-15.0
CC(C)NC(=O)N(C)C[C@H]1OCCCC[C@@H](C)Oc2ccc(NC(=O)Nc3ccc(C(F)(F)F)cc3)cc2C(=O)N([C@@H](C)CO)C[C@H]1C,x,89.5*,x,x,12.8[16.7 µM],x
O=C1[C@H](Cc2ccccc2)NCCCC[C@@H](c2ccc(Cl)cc2)N1Cc1ccc(Cl)cc1,-6.5,9.0,3.5,-7.4,-19.2,23.5
COc1cccc(C(=O)COc2ccc3c(C)cc(=O)oc3c2)c1,37.5*,-4.5,20.9,-4.2,5.0,-2.2
C[C@@H]1CN([C@@H](C)CO)C(=O)c2cc(NS(=O)(=O)c3ccc(Cl)cc3)ccc2O[C@@H](C)CCCCO[C@H]1CN(C)Cc1ccc2c(c1)OCO2,x,53.0,x,x,-58.0[16.7 µM],x
Cc1ccc(S(=O)(=O)Nc2ccc3c(c2)C(=O)N([C@H](C)CO)C[C@@H](C)[C@H](CN(C)S(=O)(=O)c2cn(C)cn2)OCCCC[C@@H](C)O3)cc1,x,-5.5,x,x,-15.8[16.7 µM],x
C[C@@H]1CN([C@@H](C)CO)C(=O)Cc2cc(NC(=O)CCC(F)(F)F)ccc2O[C@@H]1CN(C)Cc1ccc(C(=O)O)cc1,x,0.6,x,x,x,x
COCC#Cc1cnc2c(c1)C(=O)N([C@@H](C)CO)C[C@@H](C)[C@H](CN(C)C)O2,x,x,x,x,-19.5[16.7 µM],x
O=C(c1ccncc1)N(Cc1cc2ccccc2[nH]c1=O)C1CCCCC1,-0.2,x,-6.2,5.2,x,-13.6
COc1ccc(NC(=O)Nc2ccc3c(c2)CC(=O)N([C@H](C)CO)C[C@H](C)[C@H](CN(C)Cc2ccc4c(c2)OCO4)O3)cc1,x,x,x,x,-22.1[16.7 µM],x
CC(C)(Sc1ccc(CCN(CCCCC2CCCCC2)C(=O)NC2CCCCC2)cc1)C(=O)O,2.4,-18.7,-7.2,24.2,56.7*,5.0
COCC(=O)Nc1ccc2c(c1)[C@H]1C[C@@H](CC(=O)NCc3cc(F)ccc3F)O[C@@H](CO)[C@H]1O2,x,-8.6,x,x,x,x
C[C@H]1CN([C@@H](C)CO)C(=O)Cc2cc(NC(=O)Nc3ccc4c(c3)OCO4)ccc2O[C@@H]1CN(C)C(=O)Nc1ccc(C(F)(F)F)cc1,x,-0.7,x,x,-15.4[16.7 µM],x
COc1ccc(-n2c(-c3ccc(Br)cc3)c[n+]3c2SC(C)C3)cc1 (centres undefined),1.3,73.7*,1.7,5.5,30.4,-16.8
COc1ccc(Cn2cc3c(-c4ccc(F)cc4)nnc-3c3cc(OC)c(OC)cc32)cc1,-15.5,91.7*,9.6,7.8,23.7,-14.1

# From PubChem BioAssay
